Results from ChEMBL document CHEMBL2046347, “Structure-activity relationships in human Toll-like receptor 2-specific monoacyl lipopeptides” (J Med Chem, 2012).
Each block holds one compound with its values, some of them ahead of it. Active and inactive are the calls of the source. The rule behind the calls is not given here.

What was measured:
Type in all cases: functional, cell-based
[1] = biological target: Toll-like receptor 2 (Homo sapiens) (UniProt O60603); assay: Agonist activity at human TLR2 expressed in HEK293 cells assessed as NFkappaB translocation at 10 uM after 12 hrs by secretory alkaline phosphatase reporter gene assay
Chain of Toll-like receptor 2 (Homo sapiens) (O60603 whole entry): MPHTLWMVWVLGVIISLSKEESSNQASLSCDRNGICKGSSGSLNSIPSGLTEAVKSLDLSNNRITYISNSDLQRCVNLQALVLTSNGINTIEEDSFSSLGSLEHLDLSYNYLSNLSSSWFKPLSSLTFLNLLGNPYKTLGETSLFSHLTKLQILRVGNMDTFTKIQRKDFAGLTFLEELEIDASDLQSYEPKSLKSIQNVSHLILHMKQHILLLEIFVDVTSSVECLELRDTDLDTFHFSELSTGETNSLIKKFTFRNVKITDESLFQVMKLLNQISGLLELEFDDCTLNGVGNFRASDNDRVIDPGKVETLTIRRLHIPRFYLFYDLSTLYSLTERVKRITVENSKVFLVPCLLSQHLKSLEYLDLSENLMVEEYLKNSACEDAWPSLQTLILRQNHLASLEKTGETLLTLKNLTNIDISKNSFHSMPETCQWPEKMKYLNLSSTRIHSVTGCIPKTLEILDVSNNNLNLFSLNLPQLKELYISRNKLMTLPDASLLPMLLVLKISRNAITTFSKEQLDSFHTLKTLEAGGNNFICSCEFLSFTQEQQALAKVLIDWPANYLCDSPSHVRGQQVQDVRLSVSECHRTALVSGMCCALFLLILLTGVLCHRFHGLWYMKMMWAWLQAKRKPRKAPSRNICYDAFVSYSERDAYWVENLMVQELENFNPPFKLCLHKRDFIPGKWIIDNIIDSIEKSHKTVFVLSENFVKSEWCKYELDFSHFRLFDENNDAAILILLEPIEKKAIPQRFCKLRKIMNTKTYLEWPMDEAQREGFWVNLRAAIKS

[2] = biological target: Toll-like receptor 2 (Mus musculus) (UniProt Q9QUN7); assay: Agonist activity at mouse TLR2 expressed in HEK293 cells assessed as NFkappaB translocation after 12 hrs by secretory alkaline phosphatase reporter gene assay
Chain of Toll-like receptor 2 (Mus musculus) (Q9QUN7 whole entry): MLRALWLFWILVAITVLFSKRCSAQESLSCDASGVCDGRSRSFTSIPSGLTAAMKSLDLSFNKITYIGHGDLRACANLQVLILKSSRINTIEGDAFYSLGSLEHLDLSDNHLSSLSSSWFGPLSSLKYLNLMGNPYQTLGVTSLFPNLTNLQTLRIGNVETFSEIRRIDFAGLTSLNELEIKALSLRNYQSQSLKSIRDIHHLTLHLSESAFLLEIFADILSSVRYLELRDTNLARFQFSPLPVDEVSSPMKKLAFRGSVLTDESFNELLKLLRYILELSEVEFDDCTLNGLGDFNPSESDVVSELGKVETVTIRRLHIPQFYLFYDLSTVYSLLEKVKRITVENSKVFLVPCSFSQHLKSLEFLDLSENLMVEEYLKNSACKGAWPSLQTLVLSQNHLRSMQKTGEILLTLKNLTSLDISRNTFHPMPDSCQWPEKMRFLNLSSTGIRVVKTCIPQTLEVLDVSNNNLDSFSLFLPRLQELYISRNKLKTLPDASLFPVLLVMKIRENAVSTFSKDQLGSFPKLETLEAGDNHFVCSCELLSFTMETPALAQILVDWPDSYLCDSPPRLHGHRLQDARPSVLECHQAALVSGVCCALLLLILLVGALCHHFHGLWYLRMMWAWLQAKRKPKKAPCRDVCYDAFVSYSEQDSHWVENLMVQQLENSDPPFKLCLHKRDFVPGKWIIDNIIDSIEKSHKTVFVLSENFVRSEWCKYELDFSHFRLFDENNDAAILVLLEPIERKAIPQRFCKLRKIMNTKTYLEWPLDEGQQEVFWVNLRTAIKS
Summary of the method: (§1)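 HEK293 cells stably carrying human or murine TLR2 plus an NF-κB-driven secreted alkaline phosphatase reporter, kept in selection medium with zeocin and normocin. Seeded at ~10⁵ cells/mL and grown to confluency, then exposed to serially diluted compounds for 12 h. Secreted phosphatase in supernatant read colorimetrically at 620 nm with an alkaline phosphatase-specific chromogen in detection medium.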

[3] = biological target: Toll-like receptor 2 (Homo sapiens) (UniProt O60603); assay: Agonist activity at human TLR2 expressed in HEK293 cells assessed as NFkappaB translocation after 12 hrs by secretory alkaline phosphatase reporter gene assay; summary of the method: as §1
[4] = biological target: Toll-like receptor 2 (Mus musculus) (UniProt Q9QUN7); assay: Antagonistic activity at mouse TLR2 expressed in HEK293 cells assessed as inhibition of PAM2CS-induced NFkappaB translocation by secretory alkaline phosphatase reporter gene assay
Summary of the method: (§2)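 Reporter HEK293 lines (human or murine TLR2, NF-κB-inducible secreted alkaline phosphatase) plated at ~10⁵ cells/mL. Stimulated with PAM2CS (1 μg/mL) or lipoteichoic acid (1 μg/mL) in the presence of graded test-compound concentrations. Phosphatase activity in supernatant measured spectrophotometrically at 620 nm using a phosphatase-specific chromogen.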

[5] = biological target: Toll-like receptor 2 (Homo sapiens) (UniProt O60603); assay: Antagonistic activity at human TLR2 expressed in HEK293 cells assessed as inhibition of PAM2CS-induced NFkappaB translocation by secretory alkaline phosphatase reporter gene assay; summary of the method: as §2
[6] = biological target: Toll-like receptor 2 (Homo sapiens) (UniProt O60603); assay: Antagonistic activity at human TLR2 expressed in HEK293 cells assessed as inhibition of lipoteichoic acid-induced NFkappaB translocation by secretory alkaline phosphatase reporter gene assay; summary of the method: as §2
[7] = biological target: Toll-like receptor 2 (Mus musculus) (UniProt Q9QUN7); assay: Antagonistic activity at mouse TLR2 expressed in HEK293 cells assessed as inhibition of lipoteichoic acid-induced NFkappaB translocation by secretory alkaline phosphatase reporter gene assay; summary of the method: as §2

Activity [1]: inactive
Structure (SMILES): CCCCCCCCCCCCCCN(CCCCCCCCCCCCCC)CC(=O)OCCSC[C@H](N)C(=O)N[C@@H](CO)C(=O)OC

Activity [3]: inactive
Structure (SMILES): CCCCCCCCCCCCCCCC(=O)OCCSC[C@H](NS(=O)(=O)C(F)(F)F)C(=O)N[C@@H](CO)C(=O)OC

Activity [3]: inactive
Structure (SMILES): CCCCCCCCCCCCCCCC(=O)OCCSC[C@H](NC(=O)C(Cl)(Cl)Cl)C(=O)N[C@@H](CO)C(=O)OC

Activity [2]: inactive
Structure (SMILES): CCCCCCCCCCCCCCCC(=O)OCCSC[C@H](N)C(=O)N[C@@H](CO)C(=O)OC

Activity [2]: inactive
Structure (SMILES): CCCCCCCCCCCCCCCC(=O)OCCSC[C@H](NC(=O)CCC)C(=O)N[C@@H](CO)C(=O)OC

Activity [3]: inactive
Structure (SMILES): CCCCCCCCCCCCCCCC(=O)OCCSC[C@H](NS(=O)(=O)c1ccc(C)cc1)C(=O)N[C@@H](CO)C(=O)OC

Activity [2]: inactive
Structure (SMILES): CCCCCCCCCCCCCCCC(=O)OCCSC[C@H](NC(=O)CCCCCCC)C(=O)N[C@@H](CO)C(=O)OC

Activity [1]: inactive
Structure (SMILES): CCCCCCCCCCCCCCCC(=O)OCCSC[C@H](NCC)C(=O)N[C@@H](CO)C(=O)OC

Second part, the compound before the results:

Structure (SMILES): CCCCCCCCCCCCCCCC(=O)OCCSC[C@H](NC(C)=O)C(=O)N[C@@H](CO)C(=O)OC
Activity [2]: inactive

Structure (SMILES): CCCCCCCCCCCCCCNCC(=O)OCCSC[C@H](N)C(=O)N[C@@H](CO)C(=O)OC
Activity [1]: inactive

Structure (SMILES): CCCCCCCCCCCCCCCC(=O)N[C@@H](CSCCOC(=O)CCCCCCCCCCCCCCC)C(=O)N[C@@H](CO)C(=O)OC
Activity [1]: inactive

Structure (SMILES): CCCCCCCCCCCCCCCC(=O)OCCSC[C@H](NCCCCCCCC)C(=O)N[C@@H](CO)C(=O)OC
Activity [1]: inactive

Structure (SMILES): CCCCCCCCCCCCCCCCN[C@@H](CSCCOC(=O)CCCCCCCCCCCCCCC)C(=O)N[C@@H](CO)C(=O)OC
Activity [1]: inactive

Structure (SMILES): COC(=O)[C@H](CO)NC(=O)[C@@H](N)CSCCOC(=O)c1ccc(-c2ccc(-c3ccccc3)cc2)cc1
Activity [1]: inactive | inhibition [4]: inactive | inhibition [5]: inactive | inhibition [6]: inactive | inhibition [7]: inactive

Structure (SMILES): CCCCCCCCCCCCCCCC(=O)OCCSC[C@H](NS(C)(=O)=O)C(=O)N[C@@H](CO)C(=O)OC
Activity [3]: inactive

Structure (SMILES): COC(=O)[C@H](CO)NC(=O)[C@@H](N)CSCCOC(=O)c1cccc(-c2ccccc2)c1
Activity [1]: inactive | inhibition [4]: inactive | inhibition [5]: inactive | inhibition [6]: inactive | inhibition [7]: inactive

Structure (SMILES): COC(=O)[C@H](CO)NC(=O)[C@@H](N)CSCCOC(=O)c1ccc(-c2ccccc2)cc1
Activity [1]: inactive | inhibition [4]: inactive | inhibition [5]: inactive | inhibition [6]: inactive | inhibition [7]: inactive

Structure (SMILES): CCCCCCCCCCCC(=O)OCCSC[C@H](N)C(=O)N[C@@H](CO)C(=O)OC
Activity [1]: inactive | inhibition [4]: inactive | inhibition [5]: inactive | inhibition [6]: inactive | inhibition [7]: inactive

Structure (SMILES): CCCCCCCC(=O)OCCSC[C@H](N)C(=O)N[C@@H](CO)C(=O)OC
Activity [1]: inactive | inhibition [4]: inactive | inhibition [5]: inactive | inhibition [6]: inactive | inhibition [7]: inactive

Structure (SMILES): CCCCCCCCCCCCCCCCCC(=O)OCCSC[C@H](N)C(=O)N[C@@H](CO)C(=O)OC
Activity [2]: inactive

Structure (SMILES): CCCCCCCCCCCCCCCC(=O)OCCSC[C@H](N)C(=O)N[C@@H](COC(C)=O)C(=O)OC
Activity [3]: Active

Structure (SMILES): CCCC(=O)OCCSC[C@H](N)C(=O)N[C@@H](CO)C(=O)OC
Activity [1]: inactive | inhibition [4]: inactive | inhibition [5]: inactive | inhibition [6]: inactive | inhibition [7]: inactive
